Assay [1] concerns CEM-SS cells (Homo sapiens). Briefly: In vitro inhibition of CEM-SS cell growth by 50 %.
In assay [2] the test system is Human immunodeficiency virus 1. Briefly: In vitro inhibition of HIV-1 plaque formation. The class given is functional, organism-based. The essentials:
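HIV-1 syncytial plaque assay. CEM-SS cells in log phase, washed in PBS, 50 000 per well in serum-free RPMI-1640 on poly-L-lysine-coated wells, 30 min at 37 °C, 5% CO2. Inoculated with HIV-1 (60–90 PFU). After 60 min, overlay with or without compound at serial twofold dilutions, 0.03–20.0 μM. Second overlay on day 3. Plaques counted on day 5 to give IC50. Mean ± SD, n ≥ 3, or a single experiment.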

Assay [3] concerns Human immunodeficiency virus 1. Briefly: Differential selectivity measured as the ratio of CEM-SS cell growth IC50 vs HIV plaque formation IC50. It is filed as functional. In a few lines:
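Selectivity index taken as CEM-SS growth IC50 (48 h suspension culture, [3H]thymidine uptake) divided by HIV-1 syncytial plaque IC50 (day-5 plaque count in CEM-SS monolayers, 60–90 PFU). Both IC50s come from twofold dilutions over 0.03–20.0 μM.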

Take `CCCCCCCCCCCCCCCCCCNC(=O)NCC(COP(=O)([O-])OCC[N+](C)(C)C)OCC` (stereo not drawn): the IC50 (in general, the midpoint of a concentration-inhibition curve) was 7700 nM in assay [1] and 570 nM in assay [2]. Moreover, the Ratio in assay [3] is recorded as 13.5.
In the case of `CCCCCCCCCCCCCCCCCCSCC(C[N+](C)(C)CCCO)OC.[I-]` (stereo not drawn), the IC50 in assay [1] is 4000 nM; in assay [2] it was 410 nM. In addition, in assay [3], the Ratio amounted to 9.8.
Regarding `CCCCCCCCCCCCCCCCSCC(C[N+](C)(C)CC(O)CO)OC.[Br-]` (stereo not drawn), the IC50 in assay [1] turned out to be 2000 nM; in assay [2], 490 nM. Besides, the Ratio in assay [3] amounted to 4.1.
As for `Cc1cn([C@H]2C[C@H](N=[N+]=[N-])[C@@H](CO)O2)c(=O)[nH]c1=O` [ZIDOVUDINE], in assay [1], the IC50 turned out to be 5600 nM.
Regarding `CCCCCCCCCCCCCCCCCCOCC(COP(=O)([O-])OCC[N+](C)(C)C)OCC` (stereo not drawn), the half-inhibitory concentration (IC50) in assay [1] stood at 3000 nM; in assay [2], 270 nM. Further, the Ratio in assay [3] amounted to 11.1.
In the case of `CCCCCCCCCCCCCCCCOCC(CP(=O)([O-])OCC[n+]1ccccc1)OC` (stereo not drawn), the IC50 in assay [1] amounted to 7700 nM; in assay [2], 2200 nM. For the same compound, the Ratio in assay [3] is given as 3.5.
On the same counts, the results for `CCCCCCCCCCCCCCCC(=O)NCC(COP(=O)([O-])OCC[N+](C)(C)C)OC` (stereo not drawn) are 24700 nM, 930 nM and 26.6.
On the same counts, the results for `CCCCCCCCCCCCCCCCCC(=O)NCC(COP(=O)([O-])OCC[N+](C)(C)C)OCC` (stereo not drawn) are 13500 nM, 160 nM and 84.4.
In the case of `CCCCCCCCCCCCCCCCSCC(C[N+](C)(C)C)OC.[Br-]` (stereo not drawn), the IC50 was 5300 nM in assay [1] and 390 nM in assay [2]. For the same compound, the Ratio in assay [3] is on record as 13.4.
Turning to `CCCCCCCCCCCCCCCCOCC(CO)OCC` (stereo not drawn), the IC50 is greater than 20000 nM in assay [1] and greater than 5000 nM in assay [2].
As to `CCCCCCCCCCCCCCCCOCC(COP(=O)([O-])OCC[n+]1ccccc1)OCC` (stereo not drawn), the IC50 in assay [1] is 8100 nM; in assay [2], 4700 nM. Moreover, the Ratio in assay [3] is given as 1.7.
Turning to `CCCCCCCCCCCCCCCCOCC(C[N+]1(CO)CCCCC1)OCC.[I-]` (stereo not drawn), the concentration for half-maximal inhibition (IC50) worked out at 2400 nM in assay [1] and 300 nM in assay [2]. Besides, the Ratio in assay [3] worked out at 8.
For the compound `CCCCCCCCCCCCCCCCOCC[N+](C)(C)CCCO.[I-]`, the IC50 stood at 1500 nM in assay [1] and 240 nM in assay [2]. In assay [3], the Ratio was determined as 6.1.
As for `CCCCCCCCCCCCCCCCOCC(COP(=O)(O)OCCNC(C)C)OCC` (stereo not drawn), the IC50 in assay [1] is 7000 nM; in assay [2], greater than 5000 nM.
As to `CCCCCCCCCCCCCCCCOCC(COP(=O)(O)OCCNC(C)(C)C)OCC` (stereo not drawn), the IC50 in assay [1] was 10000 nM; in assay [2] it was greater than 5000 nM.
In the case of `CCCCCCCCCCCCCCCCSCC(C[N+](C)(C)CCO)OC.[Br-]` (stereo not drawn), the values for the IC50 in assay [1] and in assay [2] were 2100 nM and 370 nM, respectively. In assay [3], the Ratio was 5.7.
With `CCCCCCCCCCCCCCCC(=O)NCC(COP(=O)([O-])OCC[N+](C)(C)C)OCC` (stereo not drawn), the IC50 in assay [1] was determined as 19000 nM; in assay [2], 460 nM. Moreover, the Ratio in assay [3] worked out at 41.3.
On the same counts, the results for `CCCCCCCCCCCCCCCCOCC(C[n+]1ccccc1)OCC.[Br-]` (stereo not drawn) are 1100 nM, 210 nM and 5.2.
Take `CCCCCCCCCCCCCCCCCCCC(=O)NCC(COP(=O)([O-])OCC[N+](C)(C)C)OCC` (stereo not drawn): the IC50 in assay [1] came to 4700 nM; in assay [2], 160 nM. Further, the Ratio in assay [3] was 29.4.
The corresponding values for `CCCCCCCCCCCCCCCCSCC(COP(=O)([O-])OCC[N+](C)(C)C)OCC` (stereo not drawn) are 4100 nM, 700 nM and 5.9.
For `CCCCCCCCCCCCCCCCOCC[N+](C)(C)CCO.[I-]`, the IC50 in assay [1] was 6000 nM; in assay [2], 380 nM. Besides, in assay [3], the Ratio worked out at 15.6.
For `CCCCCCCCCCCCCCCCCCSCC(COP(=O)([O-])OCC[N+](C)(C)C)OC` (stereo not drawn), the IC50 in assay [1] was found to be 3800 nM; in assay [2] it was 490 nM. The Ratio in assay [3] stood at 7.8.
With `CCCCCCCCCCCCCCCCOCC(C[N+](C)(C)C)OC.[Br-]` (stereo not drawn), the IC50 in assay [1] is 1100 nM; in assay [2], 520 nM. The Ratio in assay [3] was 2.1.
In the case of `CCCCCCCCCCCCCCCCCC(=O)NCCOP(=O)([O-])OCC[N+](C)(C)C`, the IC50 came to 19300 nM in assay [1] and 280 nM in assay [2]. For the same compound, the Ratio in assay [3] is given as 68.7.
Consider `CCCCCCCCCCCCCCCCSCCOP(=O)([O-])OCC[N+](C)(C)C`, for which the IC50 in assay [1] worked out at 7600 nM; in assay [2] it was 280 nM. The Ratio in assay [3] stood at 27.1.
On the same counts, the results for `CCCCCCCCCCCCCCCCCCOCC[N+](C)(C)CC(O)CO.[I-]` (stereo not drawn) are 2900 nM, 200 nM and 14.5.
As for `CCCCCCCCCCCCCCCCCCS(=O)(=O)CC(COP(=O)([O-])OCC[N+](C)(C)C)OCC` (stereo not drawn), the IC50 was determined as 9000 nM in assay [1] and 1200 nM in assay [2]. Moreover, the Ratio in assay [3] is 7.5.
`CCCCCCCCCCCCCCCCOCC(CN(C)CCO)OC` (stereo not drawn): the IC50 in assay [1] amounted to 3200 nM; in assay [2] it was 2100 nM. The Ratio in assay [3] worked out at 1.5.
`CCCCCCCCCCCCCCCCCC(=O)NCC(COP(=O)([O-])OCC[N+](C)(C)C)OC` (stereo not drawn): the IC50 amounted to 14200 nM in assay [1] and 300 nM in assay [2]. In addition, in assay [3], the Ratio is 47.3.
For the compound `CCCCCCCCCCCCCCCCCCOCC(COP(=O)([O-])OCC[N+](C)(C)C)OC` (stereo not drawn) [EDELFOSINE], the IC50 amounted to 4000 nM in assay [1] and 920 nM in assay [2]. Further, in assay [3], the Ratio is 4.3.
Take `CCCCCCCCCCCCCCCCSCC(C[N+](C)(C)CCO)OCC.[Br-]` (stereo not drawn): the IC50 in assay [1] is 5100 nM; in assay [2], 630 nM. Moreover, the Ratio in assay [3] came out at 8.1.

The values are drawn from ChEMBL document CHEMBL1125666, “In vitro evaluation of phosphocholine and quaternary ammonium containing lipids as novel anti-HIV agents” (J Med Chem, 1991).
